Screening results deposited in PubChem BioAssay by The Scripps Research Institute Molecular Screening Center.
A selection: hits, their analogues and other compounds. The true share with any hit is near 2.3%.
PAD4 inh = blocks human protein arginine deiminase 4; recombinant PAD4, RCA probe fluorescence polarization; inhibition, % at 6.36 µM; hit rate 0.41% among 330,000; AID 485272;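 active = percent inhibition above a cutoff equal to the mean of all tested compounds plus 3 SD, cut at about 15% in these data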
RBBP9 inh = blocks human serine hydrolase RBBP9; O75884; recombinant RBBP9, FP-Rh probe fluorescence polarization; inhibition, % at 7.94 µM; hit rate 0.2% among 220,000;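 active = inhibition above the campaign mean of all tested compounds plus 3 SD, cut at about 14% in these data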
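Test system: recombinant human RBBP9. Quantity: 2.5 µM RBBP9 dispensing solution, before mixing. Detection: FP readout at 525/598 nm. Reagent: Serine-hydrolase probe FP-Rh, 375 nM pre-mixing. Measure: % inhibition. Control set: DMSO-treated enzyme wells and wells lacking RBBP9. Buffer or medium: Tris-NaCl-Pluronic buffer, pH 8.0. Times: preincubation 30 min plus labeling 45 min at 25 °C.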
PME-1 inh = blocks human protein phosphatase methylesterase 1; recombinant PME-1, FP-Rh probe fluorescence polarization; inhibition, % at 5.9 µM; hit rate 0.53% among 320,000; AID 2130;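 active = inhibition above the campaign mean of all compounds plus 3 SD, cut at about 26% in these data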;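 note: competitive labeling of PME-1 active site by serine hydrolase directed probe; inhibitors block probe labeling so polarization falls and inhibition rises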
Target sequence (Q9Y570 whole entry, looked up): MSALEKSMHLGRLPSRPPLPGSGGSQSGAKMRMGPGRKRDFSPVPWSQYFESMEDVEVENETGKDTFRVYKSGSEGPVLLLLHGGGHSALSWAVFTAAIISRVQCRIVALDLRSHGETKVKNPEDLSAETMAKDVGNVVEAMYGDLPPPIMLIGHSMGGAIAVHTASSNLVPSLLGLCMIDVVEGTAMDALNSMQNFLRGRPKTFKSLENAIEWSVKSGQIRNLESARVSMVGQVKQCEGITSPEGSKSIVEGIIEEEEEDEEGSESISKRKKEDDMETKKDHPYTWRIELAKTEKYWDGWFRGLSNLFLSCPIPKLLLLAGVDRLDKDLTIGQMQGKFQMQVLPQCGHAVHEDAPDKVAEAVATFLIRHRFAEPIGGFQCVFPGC
Fam108B inh = blocks mouse Fam108B hydrolase in RBBP9 counter-screen. inhibition, % at 9.51 µM. hit rate 0.33% among 300,000. recombinant Fam108B, FP-Rh probe fluorescence polarization;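 active = inhibition above the screen mean inhibition plus 3 SD, computed separately per campaign, cut at about 18% in these data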;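 note: inhibitors lower polarization as less probe binds the enzyme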
PRMT1 inh = blocks human protein arginine methyltransferase 1 | recombinant PRMT1, activity-based probe fluorescence polarization | hit rate 1.3% among 370,000 | inhibition, % at 2.79 µM | Q99873;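 active = inhibition above about 21% made by adding two undisclosed values, limit read from the data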
GSTO1 inh = blocks human GSTO1 in RBBP9 counter-screen. P78417. recombinant GSTO1, activity-based probe fluorescence polarization. inhibition, % at 5.96 µM. hit rate 1.1% among 300,000. AID 1974;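 active = inhibition above the campaign mean inhibition plus 3 SD, cut at about 35% in these data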
Target sequence (P78417 whole entry, looked up): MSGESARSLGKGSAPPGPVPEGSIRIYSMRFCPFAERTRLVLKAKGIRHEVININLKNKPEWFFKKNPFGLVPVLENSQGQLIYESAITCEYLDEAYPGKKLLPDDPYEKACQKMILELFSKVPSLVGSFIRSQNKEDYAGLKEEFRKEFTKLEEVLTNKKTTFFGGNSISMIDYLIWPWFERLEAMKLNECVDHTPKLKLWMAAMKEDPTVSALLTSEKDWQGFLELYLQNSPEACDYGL
GSTO1 inh conf = confirmation of human GSTO1 inhibitors. shares compounds with GSTO1 inh. recombinant GSTO1, probe fluorescence polarization. inhibition, % at 5.96 µM. hit rate 54% among 2,400;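 active = inhibition above the primary screen's cutoff, its mean inhibition plus 3 SD, cut at about 35% in these data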;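 note: loss of polarization as inhibitors block binding of rhodamine sulfonate ester activity probe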
GSTO1 ABPP inh = inhibitors of recombinant human GSTO1. gel ABPP SE-Rh probe fluorescence. hit rate 30% among 130. inhibition, % at 1 µM. shares compounds with GSTO1 inh. AID 463110;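 active = inhibition of the enzyme GSTO1 above about 75%, limit read from the data; inactive = inhibition below that limit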
Large screens that a line does not name were inactive (follow-up assays come after a bar, where shown).

Cc1ccc(C(=O)N/C(=C\c2ccc(-c3ccccc3[N+](=O)[O-])o2)C(=O)NCCCN(C)C)cc1	GSTO1 inh 43.7 (no result: RBBP9 inh) | GSTO1 inh conf inactive
O=C(NC(c1ccc(Cl)cc1)c1cnccn1)C1CCN(Cc2ccccc2)CC1 (stereo not drawn)	none (no result: PAD4 inh, RBBP9 inh, PME-1 inh, Fam108B inh, GSTO1 inh)
Cc1cccc(NC2=C(NC(=O)c3ccccc3)C(=O)c3ccccc3C2=O)c1	PRMT1 inh 29.2, GSTO1 inh 55.9 | GSTO1 inh conf 37.6
COC(=O)C1C(O)=C(C=Nc2ccccc2)C(=O)CC1(C)C (stereo not drawn)	none
Cc1ccc(-c2ccc(/C=C3/NC(=O)NC3=O)o2)cc1[N+](=O)[O-]	none (no result: PAD4 inh, PME-1 inh, Fam108B inh, GSTO1 inh)
C/C(=N\N1CCN(Cc2ccccc2)CC1)c1ccco1	none
COc1ccccc1CNS(=O)(=O)c1cc(CN2C(=O)c3cccnc3C2=O)ccc1OC	none (no result: RBBP9 inh)
Cc1ccc(Cl)c(NC(=O)COC(=O)c2ccccc2C(=O)c2ccc(Cl)c([N+](=O)[O-])c2)c1Cl	GSTO1 inh 49.2 | GSTO1 inh conf 52.2
Cc1cc(=O)oc2c(CN3CCCC3)c(O)c(Cl)cc12	none (no result: RBBP9 inh)
COc1ccc(NC(=O)COC(=O)CN2C(=O)NC(C)(C)C2=O)cc1	none (no result: RBBP9 inh, Fam108B inh, GSTO1 inh)
Cn1cc(-c2cccc(Cl)c2)cc(C#N)c1=O	none
CC/C(=N\n1nnnc1Nc1ccccc1)c1ccccc1	none
CC(C)CC(NC(=O)c1ccccc1)C(=O)N/N=C/c1ccco1 (stereo not drawn)	none
O=C(O)C1C2CC2CN1C(=O)c1ccc(Cl)cc1 (stereo not drawn)	none
Clc1ccc(-c2nnc(SCc3nc(-c4ccccc4)no3)o2)cc1	GSTO1 inh 40 | GSTO1 inh conf 46
NS(=O)(=O)c1ccc(CCNC(=O)c2ccc(Cl)s2)cc1	none (no result: RBBP9 inh)
Cc1c(C#N)c(NC(=O)CCl)n(Cc2ccc(F)cc2)c1C	GSTO1 inh 81 | GSTO1 inh conf 96
CCCOC(=O)c1ccc(NC(=O)C2C3CCC(C3)C2C(=O)O)cc1 (stereo not drawn)	none
CCc1ccc(-c2nc(CCl)cs2)cc1	GSTO1 inh 92 | GSTO1 inh conf 98 | GSTO1 ABPP inh 81
CC(=O)NC(CC(=O)OCC(=O)N1c2ccccc2NC(=O)C1(C)C)c1ccccc1 (stereo not drawn)	none (no result: RBBP9 inh, Fam108B inh, GSTO1 inh)
O=CN/C=C/c1cc(O)ccc1O	RBBP9 inh 39, PRMT1 inh 48, GSTO1 inh 72 | GSTO1 inh conf inactive
C=CCSC1=N/C(=C\C=C\c2ccco2)C(=O)S1	PRMT1 inh 44, GSTO1 inh 45 | GSTO1 inh conf inactive
COc1cc(C#Cc2c(-c3cncn3C)n(C)c3ccc(-c4ccc5cc[nH]c5c4)cc23)cc(OC)c1	none (no result: RBBP9 inh, PME-1 inh, Fam108B inh, GSTO1 inh)
c1ccc(Nc2cccc3c(Nc4ccccc4)cccc23)cc1	none
CN(C)C(=O)c1ccc(NC(=O)COC(=O)CCN=C2NS(=O)(=O)c3ccccc32)cc1	none (no result: PAD4 inh, RBBP9 inh, PME-1 inh, Fam108B inh, GSTO1 inh)
N#CCSc1nnc(-c2sc3ccccc3c2Cl)o1	GSTO1 inh 40 | GSTO1 inh conf inactive
Cc1ccc(P(=O)(CO)c2ccc(C)cc2)cc1	none
CC(=O)N1CCc2[nH]c3ccc(C)cc3c2C1	GSTO1 inh 54 (no result: RBBP9 inh) | GSTO1 inh conf inactive
Cc1c(C#N)c(NC(=O)CCl)n(Cc2ccccc2)c1C	GSTO1 inh 86 | GSTO1 inh conf 91
Cc1ccc2[nH]c3c(c2c1)CCCC3NC(=O)CCl (stereo not drawn)	GSTO1 inh 93 (no result: RBBP9 inh, PRMT1 inh) | GSTO1 inh conf 99
Cc1cccc(NC(=O)CSc2nnc(-c3ccco3)c(-c3ccco3)n2)c1C	GSTO1 inh 42 (no result: PRMT1 inh) | GSTO1 inh conf inactive
CC1=NN(c2ccc(C)cc2C)C(=O)C1C(c1ccccc1)C1C(=O)N(c2ccc(C)cc2C)N=C1C (stereo not drawn)	GSTO1 inh 44.0 (no result: PRMT1 inh) | GSTO1 inh conf inactive
C=CCn1c(SCc2nc3cc(C(F)(F)F)ccc3c(=O)[nH]2)nc2sc(CC)cc2c1=O	none
COc1cccc(CNC(=O)COC(=O)C23CC4CC(CC(Cl)(C4)C2)C3)c1	none (no result: RBBP9 inh, PME-1 inh, Fam108B inh, GSTO1 inh)
O=C1c2ccccc2C(=O)C12OC2c1cccc2ccccc12 (stereo not drawn)	GSTO1 inh 75 | GSTO1 inh conf 71
CC(C)CCN1C(=O)c2ccc(C(=O)OCC(=O)N(C)C3CCS(=O)(=O)C3)cc2C1=O (stereo not drawn)	none (no result: RBBP9 inh)
O=C(O)c1[nH]c2ccccc2c1C(c1ccccc1)c1c(C(=O)O)[nH]c2ccccc12	GSTO1 inh 37.6 (no result: RBBP9 inh) | GSTO1 inh conf inactive
CCN(CC)c1ccc(C=Nc2ccc(N(C)C)cc2)c(O)c1	PRMT1 inh 25, GSTO1 inh 66 | GSTO1 inh conf inactive
Nc1nnc(-c2ccco2)s1	none
NC(=O)C1(C(N)=O)OC1c1ccc(Cl)c(Cl)c1 (stereo not drawn)	GSTO1 inh 65.5 | GSTO1 inh conf 76.9 | GSTO1 ABPP inh inactive
CCOC(=O)c1cnn(-c2nc(-c3ccccc3)nc3c2COC(C)(C)C3)c1N	none
Nc1nc(=S)c2[nH]c(=S)[nH]c2[nH]1	none (no result: PAD4 inh, RBBP9 inh, PME-1 inh, Fam108B inh, GSTO1 inh)
CCOC(=O)Cc1csc(NC(=O)NC2(C(F)(F)F)Oc3ccc(Cl)cc3O2)n1 (stereo not drawn)	GSTO1 inh 45 | GSTO1 inh conf inactive
Cc1ccc(-c2c[n+](Cc3ccc(Cl)cc3)c3n2CCC3)cc1	none
N/C(=N/OC(=O)c1ccccc1Cl)c1ncc([N+](=O)[O-])s1	GSTO1 inh 47 | GSTO1 inh conf inactive
CCc1cccc(NC(=O)CSC2=NS(=O)(=O)c3ccccc32)c1	GSTO1 inh 54.6 | GSTO1 inh conf inactive
CCCCC(CC)CN1CN(CC(CC)CCCC)CC(C)(N)C1 (stereo not drawn)	none (no result: PAD4 inh, RBBP9 inh, PME-1 inh, Fam108B inh, GSTO1 inh)
COC(=O)[C@]12C[C@H](CC(=O)N3CCCCC3)C(=O)N(Cc3ccco3)C1=C[C@H](C(C)C)O[C@@H]2C1CC1	none (no result: PAD4 inh, RBBP9 inh, PME-1 inh, Fam108B inh, GSTO1 inh)
